Measurements reported in ChEMBL document CHEMBL4732214, “Highly Selective Y Receptor Antagonist Binds in an Allosteric Binding Pocket” (J Med Chem, 2021).
Activity calls are given as the source filed them. No cut-off for these calls is given here.

Legend:
[1] = target: T1, Neuropeptide Y receptor type 1 (Mus musculus) (UniProt Q04573); assay: Allosteric antagonist activity at NPY1R in mouse descending colon mucosa assessed as reduction in PYY-induced ion transport at 30 uM by electrophysiology
T1 sequence (whole entry): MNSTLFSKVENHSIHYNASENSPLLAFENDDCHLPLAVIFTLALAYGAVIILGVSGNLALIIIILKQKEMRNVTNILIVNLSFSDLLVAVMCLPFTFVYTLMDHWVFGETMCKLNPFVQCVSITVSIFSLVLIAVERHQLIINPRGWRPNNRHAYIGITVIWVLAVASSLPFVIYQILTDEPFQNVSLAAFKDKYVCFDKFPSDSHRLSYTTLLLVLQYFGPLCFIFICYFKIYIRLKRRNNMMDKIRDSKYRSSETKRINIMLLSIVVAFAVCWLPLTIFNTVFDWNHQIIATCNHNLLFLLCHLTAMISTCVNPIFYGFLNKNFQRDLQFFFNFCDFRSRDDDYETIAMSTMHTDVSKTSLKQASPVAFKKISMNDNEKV

[2] = target: T2, Neuropeptide Y receptor type 4 (Homo sapiens, UniProt P50391); assay: Allosteric antagonist activity at […]-tagged human NPY4R expressed in COS7 cells co-expressing Gqi5-alpha assessed as inhibition of PP-induced Ca2+ flux by Fluo-2 AM dye based fluorescent assay relative to control; format: functional, cell-based
T2 sequence (P50391 whole entry): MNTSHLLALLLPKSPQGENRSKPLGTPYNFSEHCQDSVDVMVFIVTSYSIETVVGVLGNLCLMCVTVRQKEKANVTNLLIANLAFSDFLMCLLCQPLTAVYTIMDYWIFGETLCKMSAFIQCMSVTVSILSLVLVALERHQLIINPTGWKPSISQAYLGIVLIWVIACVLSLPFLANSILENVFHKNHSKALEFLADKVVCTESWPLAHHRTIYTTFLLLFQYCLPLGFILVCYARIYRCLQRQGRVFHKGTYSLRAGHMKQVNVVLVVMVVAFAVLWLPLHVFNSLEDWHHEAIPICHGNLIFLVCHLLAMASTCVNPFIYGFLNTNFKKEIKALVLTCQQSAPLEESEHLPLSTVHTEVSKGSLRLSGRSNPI

[3] = target: T1, Neuropeptide Y receptor type 1 (Mus musculus); assay: Allosteric antagonist activity at NPY1R in mouse descending colon mucosa assessed as reduction in PYY-induced ion transport at 0.3 to 30 uM by electrophysiology; conditions: dose 0.3-30 µM
[4] = target: T3, Neuropeptide Y receptor type 2 (Mus musculus) (UniProt P97295); assay: Allosteric antagonist activity at NPY2R in mouse descending colon mucosa assessed as reduction in PYY-induced ion transport at 0.3 to 30 uM by electrophysiology; conditions: dose 0.3-30 µM
T3 sequence (whole entry): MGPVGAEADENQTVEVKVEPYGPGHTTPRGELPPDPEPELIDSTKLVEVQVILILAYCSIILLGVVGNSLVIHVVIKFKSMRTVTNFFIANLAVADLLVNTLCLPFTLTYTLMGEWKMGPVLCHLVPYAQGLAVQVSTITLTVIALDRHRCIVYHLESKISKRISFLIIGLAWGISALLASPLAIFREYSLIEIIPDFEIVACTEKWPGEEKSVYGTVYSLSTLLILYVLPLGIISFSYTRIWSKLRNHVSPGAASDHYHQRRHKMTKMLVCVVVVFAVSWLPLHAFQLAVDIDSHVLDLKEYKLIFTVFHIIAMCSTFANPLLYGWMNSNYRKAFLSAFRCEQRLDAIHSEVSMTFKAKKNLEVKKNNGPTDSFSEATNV

[5] = target: T3, Neuropeptide Y receptor type 2 (Mus musculus); assay: Allosteric antagonist activity at NPY2R in mouse descending colon mucosa assessed as reduction in PYY-induced ion transport at 30 uM by electrophysiology
[6] = test system: COS7; assay: Allosteric antagonist activity at human NPY4R chimera containing NPY1R transmembrane helix 2 expressed in COS7 cells co-expressing Gqi5-alpha assessed as inhibition of PP-induced Ca2+ flux at 15 uM by Fluo-2 AM dye based fluorescent assay; format: cell-based
Summary of the method: (§1)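 Y4R/Y1R chimeras carrying Y1R TM1, TM2 or ECL2 segments, C-terminal eYFP, transiently cotransfected with Δ6Gαqi4myr in COS7 cells. Fluo2-AM Ca²⁺ flux. 15 μM antagonist or DMSO added, followed by PP. Reduction in PP response given relative to DMSO control, normalized to 1 μM PP.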

[7] = target: T2, Neuropeptide Y receptor type 4; assay: Inhibition of 100 nM PP-induced receptor internalization of eYFP-tagged human NPY4R expressed in HEK293 cells at 30 uM after 30 mins by fluorescence microscopy; format: cell-based; conditions: filed as allosteric antagonist
Summary of the method: (§2)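 HEK293 cells stably expressing Y4R-eYFP, nuclei stained with Hoechst. Cells given 30 μM compound or DMSO in OptiMEM, then 10 or 100 nM PP (or medium) for 30 min at 37 °C. eYFP imaged at a fixed 400 ms exposure. Cell-surface fluorescence quantified as pixel intensity, normalized to unstimulated DMSO control.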

[8] = target: T2, Neuropeptide Y receptor type 4; assay: Inhibition of 10 nM PP-induced receptor internalization of eYFP-tagged human NPY4R expressed in HEK293 cells at 30 uM after 30 mins by fluorescence microscopy; format: cell-based; conditions: filed as allosteric antagonist
Summary of the method: as §2

[9] = test system: COS7; assay: Allosteric antagonist activity at human NPY4R chimera containing NPY1R extracellular loop 2 expressed in COS7 cells co-expressing Gqi5-alpha assessed as inhibition of PP-induced Ca2+ flux at 15 uM by Fluo-2 AM dye based fluorescent assay; format: cell-based
Summary of the method: as §1

[10] = target: T2, Neuropeptide Y receptor type 4; assay: Displacement of [125I]-PP from human NPY4R expressed in HEK293 cell membranes assessed as remaining radioligand binding incubated for 5 hrs using 60 pM [125I]-PP by microBeta scintillation counting assay; conditions: Cell membrane, filed as allosteric antagonist
Summary of the method: (§3)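 Membranes from stable HEK293 Y4R-eYFP cells, 0.3 μg in HEPES buffer (25 mM HEPES, […], 1 mM MgCl2, Pefabloc, pH 7.4) with DMSO or compound. Incubated with 60 or 180 pM human ¹²⁵I-PP for 5 h at room temperature. Nonspecific binding set with 1 μM PP. Bound ligand collected on PEI-soaked GF/C filters and counted by scintillation.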

[11] = target: T2, Neuropeptide Y receptor type 4; assay: Displacement of [125I]-PP from human NPY4R expressed in HEK293 cell membranes assessed as remaining radioligand binding incubated for 5 hrs using 180 pM [125I]-PP by microBeta scintillation counting assay; conditions: Cell membrane
Summary of the method: as §3

[12] = test system: COS7; assay: Allosteric antagonist activity at human NPY4R chimera containing NPY1R transmembrane helix 1 expressed in COS7 cells co-expressing Gqi5-alpha assessed as inhibition of PP-induced Ca2+ flux at 15 uM by Fluo-2 AM dye based fluorescent assay; format: cell-based
Summary of the method: as §1

[13] = target: T2, Neuropeptide Y receptor type 4; assay: Allosteric antagonist activity at human NPY4R expressed in HEK293 cells assessed as reduction in rate of PP-induced arrestin-3 recruitment at 30 uM measured after 30 mins by BRET assay; format: cell-based; conditions: filed as allosteric antagonist
Summary of the method: (§4)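 BRET in HEK293 cells transiently expressing Y4R-Rluc8 and venus-arr3. Pretreated with 30 μM compound or DMSO, then read continuously for 30 min after 100 nM PP. Fluorescence/luminescence ratio, unstimulated control subtracted to give netBRET. Rate constant k from a one-phase association fit. N ≥ 4, unpaired t-test.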

[14] = target: T2, Neuropeptide Y receptor type 4; assay: Allosteric antagonist activity at human NPY4R expressed in HEK293 cells assessed as reduction in PP-induced arrestin-3 recruitment at 30 uM measured after 30 mins by BRET assay; format: cell-based; conditions: filed as allosteric antagonist
Summary of the method: as §4

[15] = target: T2, Neuropeptide Y receptor type 4; assay: Inhibition of receptor internalization of eYFP-tagged human NPY4R expressed in HEK293 cells at 30 uM after 30 mins by fluorescence microscopy; format: cell-based
Summary of the method: as §2

[16] = target: T4, Neuropeptide Y receptor type 1 (Homo sapiens) (UniProt P25929); assay: Allosteric antagonist activity at […]-tagged human NPY1R expressed in COS7 cells co-expressing Gqi5-alpha assessed as inhibition of NPY-induced Ca2+ flux at 30 uM by Fluo-2 AM dye based fluorescent assay; format: functional, cell-based
T4 sequence (whole entry): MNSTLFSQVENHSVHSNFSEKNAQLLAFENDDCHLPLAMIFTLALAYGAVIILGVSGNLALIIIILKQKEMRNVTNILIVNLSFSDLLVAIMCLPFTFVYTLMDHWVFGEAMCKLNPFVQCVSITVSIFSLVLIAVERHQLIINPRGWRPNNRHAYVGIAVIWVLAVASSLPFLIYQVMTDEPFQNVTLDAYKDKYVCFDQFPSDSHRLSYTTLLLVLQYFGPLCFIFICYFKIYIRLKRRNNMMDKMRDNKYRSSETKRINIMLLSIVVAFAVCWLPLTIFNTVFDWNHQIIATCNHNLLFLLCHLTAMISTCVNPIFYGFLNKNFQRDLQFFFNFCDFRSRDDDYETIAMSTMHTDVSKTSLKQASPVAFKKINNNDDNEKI
Summary of the method: (§5)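 Stable COS7 lines expressing Y1R-, Y2R- or Y5R-eYFP plus chimeric Δ6Gαqi4myr, loaded with 2.4 μM Fluo2-AM in HBSS/20 mM HEPES/2.5 mM probenecid pH 7.4. After 20 s baseline, DMSO or 30 μM compound added, NPY added 110 s later, 140 s run. Read at ex 485/em 525 nm. Signal taken as x-fold over basal, normalized to 1 μM NPY maximum. N ≥ 3.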

[17] = target: T2, Neuropeptide Y receptor type 4; assay: Displacement of [125I]-PP from human NPY4R expressed in HEK293 cell membranes incubated for 5 hrs by microBeta scintillation counting assay; conditions: Cell membrane, filed as allosteric antagonist
Summary of the method: as §3

[18] = target: T5, Neuropeptide Y receptor type 2 (Homo sapiens) (UniProt P49146); assay: Allosteric antagonist activity at […]-tagged human NPY2R expressed in COS7 cells co-expressing Gqi5-alpha assessed as inhibition of NPY-induced Ca2+ flux at 30 uM by Fluo-2 AM dye based fluorescent assay; format: functional, cell-based
T5 sequence (whole entry): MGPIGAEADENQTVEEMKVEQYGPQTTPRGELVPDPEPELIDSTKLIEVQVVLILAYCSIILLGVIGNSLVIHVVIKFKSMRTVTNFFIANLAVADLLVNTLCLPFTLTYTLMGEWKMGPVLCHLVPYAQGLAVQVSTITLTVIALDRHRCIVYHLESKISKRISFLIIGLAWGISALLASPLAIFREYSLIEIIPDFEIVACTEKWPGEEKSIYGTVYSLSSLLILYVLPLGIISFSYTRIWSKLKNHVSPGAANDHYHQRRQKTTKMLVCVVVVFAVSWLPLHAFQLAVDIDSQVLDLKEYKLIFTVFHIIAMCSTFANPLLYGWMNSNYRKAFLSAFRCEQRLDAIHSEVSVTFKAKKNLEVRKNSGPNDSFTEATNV
Summary of the method: as §5

[19] = target: T6, Neuropeptide Y receptor type 5 (Homo sapiens) (UniProt Q15761); assay: Allosteric antagonist activity at […]-tagged human NPY5R expressed in COS7 cells co-expressing Gqi5-alpha assessed as inhibition of NPY-induced Ca2+ flux at 30 uM by Fluo-2 AM dye based fluorescent assay; format: functional, cell-based
T6 sequence (whole entry): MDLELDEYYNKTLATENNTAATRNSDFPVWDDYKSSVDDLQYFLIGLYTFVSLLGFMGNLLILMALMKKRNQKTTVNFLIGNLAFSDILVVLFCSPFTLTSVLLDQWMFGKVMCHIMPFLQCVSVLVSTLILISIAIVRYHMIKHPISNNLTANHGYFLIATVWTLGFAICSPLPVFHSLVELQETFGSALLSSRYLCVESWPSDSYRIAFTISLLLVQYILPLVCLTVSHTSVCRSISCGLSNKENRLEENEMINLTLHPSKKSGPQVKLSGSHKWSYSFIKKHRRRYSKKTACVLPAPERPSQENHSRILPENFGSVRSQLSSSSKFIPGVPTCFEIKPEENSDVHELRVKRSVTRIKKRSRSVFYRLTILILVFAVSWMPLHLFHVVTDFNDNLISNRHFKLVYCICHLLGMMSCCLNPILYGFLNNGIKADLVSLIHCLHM
Summary of the method: as §5

## CS(=O)(=O)N1CCCC[C@@H]1C(=O)Nc1nc2cc3c(cc2s1)OCCO3
[1]
  inhibition: inactive
[2]
  pIC50: inactive
[2]; cos7
  IC50: Not Active
[3]
  inhibition: inactive
[4]
  inhibition: inactive
[5]
  inhibition: inactive

## CS(=O)(=O)N1CCCCC1C(=O)Nc1nc2cc3c(cc2s1)OCCO3 (racemic)
[2]; read-out: IC50
  IC50: 4 µM
[6]
  inhibition: inactive
[7]
  inhibition: Active
[8]
  inhibition: Active
[9]
  inhibition: inactive
[10]
  Activity: 15%
[11]
  inhibition: inactive
[12]
  inhibition: inactive
[13]
  inhibition: Active
[14]
  inhibition: Active
[15]
  inhibition: inactive
[16]
  inhibition: inactive
[17]
  inhibition: Dose-dependent effect
[18]
  inhibition: inactive
[19]
  inhibition: inactive
